Results collected from several papers.
Compare with care: the assays were run in different laboratories.
Target: Serine/threonine-protein kinase 24 (STK24, Homo sapiens, UniProt Q9Y6E0)

SMILES	test	setting	remaining binding
O=C(Nc1c[nH]nc1C(=O)NC1CCNCC1)c1cc(F)cc(F)c1	binding, competition with immobilised ligand	1 µM	91%
CCN1CCN(Cc2ccc(C(=O)Nc3ccc(C)c(Oc4ccc5c(c4)CC(=O)N5)c3)cc2C(F)(F)F)CC1	binding, competition with immobilised ligand	1 µM	94%
COc1ccnn2ncc(-c3ccnc(N(C)C)n3)c12	binding	1 µM	100%
O=C(NC[C@@H]1[C@H]2CN(C(=O)OCc3cc(C(F)(F)F)cc(C(F)(F)F)c3)C[C@@H]12)c1ccc2[nH]nnc2c1	cell-free assay, competition with immobilised ligand	1 µM	90%
Cc1cnn2ncc(-c3ccnc(N(C)C)n3)c2c1	binding	1 µM	98%
CCCCN(CCCC)C(=O)CN1C[C@@H](c2cc(OC)c3c(c2)OCO3)[C@H](C(=O)O)[C@H]1CC(C)(C)CCC	cell-free assay, competition with immobilised ligand	1 µM	93.9%
O=C(NCCCN1CCOCC1)c1ccc(Nc2nccc(-c3cc4ccccc4s3)n2)cc1	binding, competition with immobilised ligand	1 µM	39%
COc1cnc(Nc2cccc(S(N)(=O)=O)c2)nc1N1CCN(c2ccccc2)C(=O)C1	binding, competition with immobilised ligand	1 µM	97%
FC(F)(F)Oc1cccc(-c2cnc3ccc(-c4ccncc4)nn23)c1	cell-free assay, competition with immobilised ligand	5 µM	86%
O=C(NCCCN1CCOCC1)c1ccc(Nc2ncc(Cl)c(-c3ccc(Cl)s3)n2)cc1	binding, competition with immobilised ligand	1 µM	17%
N[C@@H]1CCN(c2nccc(-c3cnn4ncccc34)n2)C1	binding	1 µM	100%
O=C(c1ccc(Nc2nccc(-c3cc4ccccc4s3)n2)cc1)N1CCC(N2CCCC2)CC1	binding, competition with immobilised ligand	1 µM	83%
Nc1ncc2c(n1)-c1c([nH]c3ccc(C#CC4CC4)cc13)CCCC2	binding, competition with immobilised ligand	1 µM	80%
CS(=O)(=O)NCC[C@H](NC(=O)c1cncc2c1cnn2-c1ccc(F)cc1)c1ccnc(S(C)(=O)=O)c1	cell-free assay, competition with immobilised ligand	1 µM	100%
CN(C)c1nccc(-c2cnc3ncccn23)n1	binding	1 µM	94%
O=C(NS(=O)(=O)c1ccc(NCC2CCOCC2)c([N+](=O)[O-])c1)c1ccc(N2CCN(Cc3ccc(C(F)(F)F)cc3-c3ccc(Cl)cc3)CC2)cc1Oc1cnc2[nH]ccc2c1	cell-free assay, competition with immobilised ligand	1 µM	100%
C[C@@H]1CCN(c2nccc(-c3cnn4ncccc34)n2)C1	binding	1 µM	63%
CCS(=O)(=O)c1cc2cc(C[C@](O)(CC(C)(C)c3ccc(F)cc3C(N)=O)C(F)(F)F)[nH]c2cn1	cell-free assay, competition with immobilised ligand	1 µM	86%
CNC(=O)[C@@H]1CC[C@@H](n2c(-c3ccc4cnccc4c3)nc3ccc(C(=O)NCc4cccc(C(N)=O)c4)cc32)C1	binding, competition with immobilised ligand	1 µM	100%
